8 compounds from ChEMBL document CHEMBL1138835, “Inhibitors of multiple mutants of Plasmodium falciparum dihydrofolate reductase and their antimalarial activities” (J Med Chem, 2004) can be followed below.

In test [1] the target is Bifunctional dihydrofolate reductase-thymidylate synthase (Plasmodium falciparum K1, UniProt P13922, C59R/I164L/N51I/S108N). Kind of test: Binding affinity towards mutant dihydrofolate reductase (N51I+C59R+S108N+I164L DHFR) of Plasmodium falciparum.
In test [2] the target is Bifunctional dihydrofolate reductase-thymidylate synthase (Plasmodium falciparum K1) (UniProt P13922). Kind of test: Ratio of binding affinity for mutant (N51I+C59R+S108N) to that of wild type dihydrofolate reductase. Summed up: (§1)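 Each ratio is Ki for the mutant PfDHFR divided by Ki for wild-type PfDHFR. The recombinant enzymes were expressed in E. coli BL21(DE3)pLysS and purified on methotrexate-Sepharose. Ki was derived assuming inhibitors compete with substrate binding.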
Chain of Bifunctional dihydrofolate reductase-thymidylate synthase (Plasmodium falciparum K1) (P13922 whole entry, looked up): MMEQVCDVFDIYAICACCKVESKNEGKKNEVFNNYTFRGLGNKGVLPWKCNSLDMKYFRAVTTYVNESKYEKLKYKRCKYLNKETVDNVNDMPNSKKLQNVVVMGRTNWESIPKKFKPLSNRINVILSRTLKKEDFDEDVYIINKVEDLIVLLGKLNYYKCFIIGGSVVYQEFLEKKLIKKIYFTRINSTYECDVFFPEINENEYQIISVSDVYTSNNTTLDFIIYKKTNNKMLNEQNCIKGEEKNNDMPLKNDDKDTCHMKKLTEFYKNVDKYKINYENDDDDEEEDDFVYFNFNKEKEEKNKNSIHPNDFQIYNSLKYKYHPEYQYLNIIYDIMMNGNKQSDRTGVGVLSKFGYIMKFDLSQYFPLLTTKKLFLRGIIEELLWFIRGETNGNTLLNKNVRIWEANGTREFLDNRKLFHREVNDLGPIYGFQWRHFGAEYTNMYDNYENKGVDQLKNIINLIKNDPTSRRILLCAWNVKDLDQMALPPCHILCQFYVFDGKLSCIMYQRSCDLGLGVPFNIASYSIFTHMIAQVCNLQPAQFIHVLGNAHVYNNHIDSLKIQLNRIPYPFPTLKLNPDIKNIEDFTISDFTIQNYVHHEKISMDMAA

For test [3], the system named is KB. Kind of test: Relative antiplasmodial activity to cytotoxicity in Plasmodium falciparum V1/S infected KB cells. In kind it is functional.
Test [4] concerns the target Bifunctional dihydrofolate reductase-thymidylate synthase (Plasmodium falciparum K1, UniProt P13922, C59R/N51I/S108N). Description: Binding affinity towards mutant dihydrofolate reductase (N51I+C59R+S108N DHFR) of Plasmodium falciparum.
Test [5] relates to BC. Kind of test: In vitro cytotoxicity against BC cell line. The following applies: Homo sapiens.
For test [6], the system named is Bifunctional dihydrofolate reductase-thymidylate synthase (Plasmodium falciparum K1), P13922 [UNDEFINED MUTATION]. Description: Ratio of binding affinity for mutant (C59R+S108N+I164L) to that of wild type dihydrofolate reductase. Summed up:
as §1

In test [7] the test system is Vero. Description: Relative antiplasmodial activity to cytotoxicity in Plasmodium falciparum Csl-2 infected Vero cells. The format is functional.
Test [8] concerns Bifunctional dihydrofolate reductase-thymidylate synthase (Plasmodium falciparum K1), P13922 [UNDEFINED MUTATION]. Kind of test: Ratio of binding affinity for mutant (A16V+S108T) to that of wild type dihydrofolate reductase. Summed up:
as §1

Test [9] relates to Vero. Kind of test: Relative antiplasmodial activity to cytotoxicity in Plasmodium falciparum V1/S infected Vero cells. In kind it is functional.
For test [10], the system named is Vero. Kind of test: Relative antiplasmodial activity to cytotoxicity in Plasmodium falciparum TM4/8.2 infected Vero cells. The format is functional.
In test [11] the test system is Vero. Description: In vitro cytotoxicity against Plasmodium falciparum infected vero cell line. In kind it is functional, cell-based. The following applies: Chlorocebus sabaeus. Summed up:
(§2)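 Cytotoxicity (IC50, μM) run against three mammalian lines: Vero (African green monkey kidney fibroblasts), KB (human epidermoid carcinoma) and BC (human breast cancer). Testing followed the Skehan et al. protocol.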

Test [12] concerns KB. Kind of test: Relative antiplasmodial activity to cytotoxicity in Plasmodium falciparum Csl-2 infected KB cells. The format is functional.
The target in test [13] is Bifunctional dihydrofolate reductase-thymidylate synthase (Plasmodium falciparum K1, UniProt P13922, A16V/S108T). Description: Binding affinity towards mutant dihydrofolate reductase (A16V+S108T DHFR) of Plasmodium falciparum.
Chain of Bifunctional dihydrofolate reductase-thymidylate synthase (Plasmodium falciparum K1, UniProt P13922, A16V/S108T) (P13922 whole entry, looked up, stated change not applied): as the sequence (P13922 whole entry, looked up) above
Test [14] concerns KB. Description: In vitro cytotoxicity against Plasmodium falciparum infected KB cell line. In kind it is functional, cell-based. The following applies: Homo sapiens. Summed up: as §2
For test [15], the target named is Bifunctional dihydrofolate reductase-thymidylate synthase (Plasmodium falciparum K1, UniProt P13922, C59R/I164L/S108N). Description: Binding affinity towards mutant dihydrofolate reductase (C59R+S108N+I164L DHFR) of Plasmodium falciparum.
Chain of Bifunctional dihydrofolate reductase-thymidylate synthase (Plasmodium falciparum K1, UniProt P13922, C59R/I164L/S108N) (P13922 whole entry, looked up, stated change not applied): as the sequence (P13922 whole entry, looked up) above
Test [16] relates to BC. Description: Relative antiplasmodial activity to cytotoxicity in Plasmodium falciparum Csl-2 infected BC cells. The format is functional.
Test [17] relates to Bifunctional dihydrofolate reductase-thymidylate synthase (Plasmodium falciparum K1), P13922 [UNDEFINED MUTATION]. Description: Ratio of binding affinity for mutant (N51I+C59R+S108N+I164L) to that of wild type dihydrofolate reductase. The method in brief: as §1
Chain of Bifunctional dihydrofolate reductase-thymidylate synthase (Plasmodium falciparum K1), P13922 [UNDEFINED MUTATION] (P13922 whole entry, looked up, stated change not applied): as the sequence (P13922 whole entry, looked up) above
Test [18] has as its system KB. Description: Relative antiplasmodial activity to cytotoxicity in Plasmodium falciparum TM4/8.2 infected KB cells. The format is functional.
The subject of test [19] is BC. Description: Relative antiplasmodial activity to cytotoxicity in Plasmodium falciparum TM4/8.2 infected BC cells. The format is functional.

Chain of Bifunctional dihydrofolate reductase-thymidylate synthase (Plasmodium falciparum K1, UniProt P13922, C59R/I164L/N51I/S108N) (P13922 whole entry, looked up, stated change not applied): as the sequence (P13922 whole entry, looked up) above
Chain of Bifunctional dihydrofolate reductase-thymidylate synthase (Plasmodium falciparum K1, UniProt P13922, C59R/N51I/S108N) (P13922 whole entry, looked up, stated change not applied): as the sequence (P13922 whole entry, looked up) above

As to `NC1=NC(c2cccc(OCc3ccccc3)c2)N(c2cccc(Cl)c2)C(N)=N1` (configuration not stated), the inhibition constant (Ki) was determined as 7.7 nM in test [1], 3.2 nM in [4], 3.2 nM in [13] and 3.6 nM in test [15]. The Ratio in test [2] is 1.4; in test [6], 1.6; in test [8], 1.4; in test [17], 3.3. For the same compound, the Safety ratio in test [3] was 1; in test [7] it was >6.7; in test [9] it was >6.1; in test [10], >12.5; in test [12] it was 1.1; in test [16], 2.9. Moreover, the Safety ratio is recorded as 2 in test [18] and 5.5 in test [19]. Also, the results for the IC50 in test [5], in [11] and in test [14] were 22000 nM, > 50000 nM and 8000 nM, respectively.
In the case of `CCCCCCC1(C)N=C(N)N=C(N)N1c1cccc(Cl)c1` (configuration not stated), the inhibition constant (Ki) in test [1] worked out at 15.9 nM; in test [4], 5.5 nM; in test [13] it was 101 nM; in test [15], 12.1 nM. In addition, the Ratio in test [2] was found to be 2.3; in [6] it was 5; in test [8] it was 41.9; in test [17], 6.58. In addition, the Safety ratio in test [3] is on record as 1.3; in test [7], 469; in test [9], 71.9; in test [10] it was 3833; in [12], 8.2; in test [16], 4.5. Moreover, the Safety ratio is recorded as 66.7 in test [18] and 36.7 in test [19]. For the same compound, the half-inhibitory concentration (IC50) in test [5] is 2200 nM; in [11], 230000 nM; in [14] it was 4000 nM.
On to `NC1=NC(c2cccc(Oc3cc(Cl)cc(Cl)c3)c2)N(c2cccc(Cl)c2)C(N)=N1` (configuration not stated), for which the inhibition constant Ki is 2.7 nM in test [1], 1 nM in [4], 4.7 nM in test [13] and 0.6 nM in test [15]. Also, the Ratio in [2] stood at 0.6; in test [6], 0.3; in test [8], 2.6; in [17], 1.5. The Safety ratio in test [3] stood at 1.5; in test [7], 7.2; in test [9], 7.2; in [10], 5.1; in [12], 1.5; in test [16], 2.6. Besides, the Safety ratio in test [18] stood at 1.1; in test [19], 1.8. Besides, the IC50 is 10000 nM in test [5], 28000 nM in test [11] and 6000 nM in [14].
For `CCCCCCCC1N=C(N)N=C(N)N1c1cccc(Cl)c1` (configuration not stated), the inhibitory constant (Ki) was found to be 0.8 nM in test [1], 1 nM in [4], 3.8 nM in [13] and 0.3 nM in [15]. Moreover, the Ratio in [2] is 0.4; in test [6] it was 0.1; in test [8], 1.4; in test [17], 0.3. In addition, the Safety ratio in test [3] is recorded as 0.4; in [7], >357; in [9], >20; in test [10] it was >1250; in test [12], 7.1; in test [16], 12.9. The Safety ratio was 25 in test [18] and 45 in test [19]. Also, the IC50 in test [5] is 1800 nM; in [11], > 50000 nM; in [14], 1000 nM.
For the compound `NC1=NC(c2cccc(Oc3ccc(Cl)cc3)c2)N(c2cccc(Cl)c2)C(N)=N1` (configuration not stated), the inhibition constant Ki is 8 nM in [1], 1.9 nM in [4], 3.5 nM in [13] and 5.1 nM in [15]. Also, the Ratio amounted to 1.5 in test [2], 3.9 in test [6], 2.7 in test [8] and 6.1 in test [17]. For the same compound, the Safety ratio in [3] was 2.2; in [7] it was 10; in test [9], 9.7; in [10], 7.9; in test [12], 2.3; in [16], 3.2. The figures for the Safety ratio in test [18] and in [19] were 1.8 and 2.6, respectively. Further, the IC50 in test [5] is 10000 nM; in test [11], 31000 nM; in [14], 7000 nM.
`NC1=NC(c2ccc(Oc3ccccc3)cc2)N(c2ccc(Cl)cc2)C(N)=N1` (configuration not stated): the Ki in [1] was determined as 222 nM; in test [4], 29.3 nM; in test [13], 3.8 nM; in test [15] it was 145 nM. For the same compound, the Ratio turned out to be 73.1 in test [2], 363 in [6], 9.5 in [8] and 555 in test [17]. The Safety ratio is recorded as 1 in test [3]; >10.4 in test [7]; >7.2 in test [9]; >417 in [10]; 1.5 in test [12]; 1.8 in [16]. Further, the Safety ratio was found to be 58.3 in test [18] and 71.7 in test [19]. Moreover, the half-maximal inhibitory concentration (IC50) was 8600 nM in test [5], > 50000 nM in [11] and 7000 nM in test [14].
In the case of `NC1=NC(c2cccc(Oc3ccccc3)c2)N(c2cccc(Cl)c2)C(N)=N1` (configuration not stated), the Ki in test [1] stood at 5.8 nM; in test [4], 2.5 nM; in [13] it was 2.5 nM; in test [15], 3 nM. Besides, the Ratio was 2.3 in [2], 2.7 in test [6], 2.3 in test [8] and 5.3 in test [17]. Moreover, the Safety ratio in test [3] was 1.1; in test [7], >14.7; in [9], >13.9; in [10], >22.7; in test [12], 1.2; in test [16], 2.5. The results for the Safety ratio in test [18] and in [19] were 1.8 and 3.8, respectively. In addition, the IC50 in test [5] is 8400 nM; in test [11] it was > 50000 nM; in test [14] it was 4000 nM.
`NC1=NC(c2cccc(Oc3ccc(Cl)cc3)c2)N(c2ccc(Cl)cc2)C(N)=N1` (configuration not stated): the Ki in test [1] turned out to be 121 nM; in [4] it was 85.5 nM; in test [13], 7.5 nM; in [15], 151 nM. Further, the Ratio in test [2] was found to be 61.1; in test [6], 108; in [8], 5.4; in test [17] it was 86.4. The Safety ratio in [3] worked out at 1.1; in test [7], 7.8; in test [9], 8.2; in test [10], 11.1; in test [12], 1; in test [16] it was 1.8. Also, the results for the Safety ratio in [18] and in test [19] were 1.4 and 2.5, respectively. The results for the half-inhibitory concentration (IC50) in [5], in [11] and in test [14] were 7000 nM, 31000 nM and 4000 nM, respectively.
